Measurements: ChEMBL document CHEMBL4689842, “EUbOPEN Chemogenomics Library wave 1” (2021)

System: Fibroblast
Test: Multiplex assay against human fibroblast
Type: toxicity, cell-based
Summary of the method: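 Phenotypes for tubulin, mitochondrial mass and membrane permeability are expressed as per cents of healthy-nucleus cells. Cells were stained live at seeding with Hoechst33342, BioTracker Green Microtubule Cytoskeleton Dye, MitoTracker Red and Annexin V Alexa Fluor 680, then imaged after compound addition on a CQ1 microscope at 37°C and 5% CO2. Machine-learning gating in CellPathfinder separated Hoechst high-intensity objects from normal cells, divided normal cells by nuclear state (healthy, pyknosed, fragmented) and divided pyknosed cells into mitotic or apoptotic.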

[1] = 12 h, 1 µM, compound concentration 1 uM, replicate 1
[2] = 12 h, 1 µM, compound concentration 1 uM, replicate 2
[3] = 12 h, 10 µM, compound concentration 10 uM, replicate 1
[4] = 12 h, 10 µM, compound concentration 10 uM, replicate 2
[5] = 24 h, 1 µM, compound concentration 1 uM, replicate 1
[6] = 24 h, 1 µM, compound concentration 1 uM, replicate 2
[7] = 24 h, 10 µM, compound concentration 10 uM, replicate 1
[8] = 24 h, 10 µM, compound concentration 10 uM, replicate 2
[9] = 48 h, 1 µM, compound concentration 1 uM, replicate 1
[10] = 48 h, 1 µM, compound concentration 1 uM, replicate 2
[11] = 48 h, 10 µM, compound concentration 10 uM, replicate 1
[12] = 48 h, 10 µM, compound concentration 10 uM, replicate 2

SMILES: CN1CCC(=C2c3ccccc3CC(=O)c3sccc32)CC1.O=C(O)/C=C/C(=O)O [KETOTIFEN FUMARATE]
- Population Apoptotic (%) [1]: 61%
- Population Fragmented Nuclei (%) [1]: 26%
- Population Healthy Nuclei (%) [1]: 41%
- Population Hoechst High Intensity Objects (%) [1]: 12%
- Population Membrane Permeable-Phenotype (%) [1]: 24%
- Population Mitochondria Different-Phenotype (%) [1]: 3%
- Population Mitotic Cells (%) [1]: 38%
- Population Normal (%) [1]: 87%
- Population Pyknosed Nuclei (%) [1]: 32%
- Population Tubulin-Different-Phenotype (%) [1]: 37%
- Total Cell Count [1]: 149
- Population Apoptotic (%) [2]: 75%
- Population Fragmented Nuclei (%) [2]: 6%
- Population Healthy Nuclei (%) [2]: 87%
- Population Hoechst High Intensity Objects (%) [2]: 5%
- Population Membrane Permeable-Phenotype (%) [2]: 10%
- Population Mitochondria Different-Phenotype (%) [2]: 12%
- Population Mitotic Cells (%) [2]: 25%
- Population Normal (%) [2]: 94%
- Population Pyknosed Nuclei (%) [2]: 6%
- Population Tubulin-Different-Phenotype (%) [2]: 9%
- Total Cell Count [2]: 56
- Population Apoptotic (%) [3]: 73%
- Population Fragmented Nuclei (%) [3]: 21%
- Population Healthy Nuclei (%) [3]: 51%
- Population Hoechst High Intensity Objects (%) [3]: 16%
- Population Membrane Permeable-Phenotype (%) [3]: 6%
- Population Mitochondria Different-Phenotype (%) [3]: 23%
- Population Mitotic Cells (%) [3]: 26%
- Population Normal (%) [3]: 83%
- Population Pyknosed Nuclei (%) [3]: 26%
- Population Tubulin-Different-Phenotype (%) [3]: 84%
- Total Cell Count [3]: 168
- Population Apoptotic (%) [4]: 33%
- Population Fragmented Nuclei (%) [4]: 2%
- Population Healthy Nuclei (%) [4]: 75%
- Population Hoechst High Intensity Objects (%) [4]: 1%
- Population Membrane Permeable-Phenotype (%) [4]: 15%
- Population Mitochondria Different-Phenotype (%) [4]: 90%
- Population Mitotic Cells (%) [4]: 66%
- Population Normal (%) [4]: 98%
- Population Pyknosed Nuclei (%) [4]: 22%
- Population Tubulin-Different-Phenotype (%) [4]: 95%
- Total Cell Count [4]: 67
- Population Apoptotic (%) [5]: 63%
- Population Fragmented Nuclei (%) [5]: 25%
- Population Healthy Nuclei (%) [5]: 45%
- Population Hoechst High Intensity Objects (%) [5]: 12%
- Population Membrane Permeable-Phenotype (%) [5]: 16%
- Population Mitochondria Different-Phenotype (%) [5]: 6%
- Population Mitotic Cells (%) [5]: 36%
- Population Normal (%) [5]: 88%
- Population Pyknosed Nuclei (%) [5]: 28%
- Population Tubulin-Different-Phenotype (%) [5]: 38%
- Total Cell Count [5]: 150
- Population Apoptotic (%) [6]: 100%
- Population Fragmented Nuclei (%) [6]: 8%
- Population Healthy Nuclei (%) [6]: 86%
- Population Hoechst High Intensity Objects (%) [6]: 7%
- Population Membrane Permeable-Phenotype (%) [6]: 9%
- Population Mitochondria Different-Phenotype (%) [6]: 10%
- Population Mitotic Cells (%) [6]: 0%
- Population Normal (%) [6]: 92%
- Population Pyknosed Nuclei (%) [6]: 5%
- Population Tubulin-Different-Phenotype (%) [6]: 4%
- Total Cell Count [6]: 64
- Population Apoptotic (%) [7]: 75%
- Population Fragmented Nuclei (%) [7]: 33%
- Population Healthy Nuclei (%) [7]: 51%
- Population Hoechst High Intensity Objects (%) [7]: 16%
- Population Membrane Permeable-Phenotype (%) [7]: 17%
- Population Mitochondria Different-Phenotype (%) [7]: 28%
- Population Mitotic Cells (%) [7]: 25%
- Population Normal (%) [7]: 83%
- Population Pyknosed Nuclei (%) [7]: 15%
- Population Tubulin-Different-Phenotype (%) [7]: 83%
- Total Cell Count [7]: 189
- Population Apoptotic (%) [8]: 59%
- Population Fragmented Nuclei (%) [8]: 6%
- Population Healthy Nuclei (%) [8]: 66%
- Population Hoechst High Intensity Objects (%) [8]: 2%
- Population Membrane Permeable-Phenotype (%) [8]: 22%
- Population Mitochondria Different-Phenotype (%) [8]: 98%
- Population Mitotic Cells (%) [8]: 40%
- Population Normal (%) [8]: 97%
- Population Pyknosed Nuclei (%) [8]: 27%
- Population Tubulin-Different-Phenotype (%) [8]: 88%
- Total Cell Count [8]: 80
- Population Apoptotic (%) [9]: 61%
- Population Fragmented Nuclei (%) [9]: 34%
- Population Healthy Nuclei (%) [9]: 52%
- Population Hoechst High Intensity Objects (%) [9]: 16%
- Population Membrane Permeable-Phenotype (%) [9]: 20%
- Population Mitochondria Different-Phenotype (%) [9]: 2%
- Population Mitotic Cells (%) [9]: 38%
- Population Normal (%) [9]: 83%
- Population Pyknosed Nuclei (%) [9]: 12%
- Population Tubulin-Different-Phenotype (%) [9]: 34%
- Total Cell Count [9]: 170
- Population Apoptotic (%) [10]: 40%
- Population Fragmented Nuclei (%) [10]: 28%
- Population Healthy Nuclei (%) [10]: 64%
- Population Hoechst High Intensity Objects (%) [10]: 10%
- Population Membrane Permeable-Phenotype (%) [10]: 18%
- Population Mitochondria Different-Phenotype (%) [10]: 0%
- Population Mitotic Cells (%) [10]: 60%
- Population Normal (%) [10]: 89%
- Population Pyknosed Nuclei (%) [10]: 6%
- Population Tubulin-Different-Phenotype (%) [10]: 32%
- Total Cell Count [10]: 86
- Population Apoptotic (%) [11]: 87%
- Population Fragmented Nuclei (%) [11]: 41%
- Population Healthy Nuclei (%) [11]: 53%
- Population Hoechst High Intensity Objects (%) [11]: 31%
- Population Membrane Permeable-Phenotype (%) [11]: 16%
- Population Mitochondria Different-Phenotype (%) [11]: 9%
- Population Mitotic Cells (%) [11]: 12%
- Population Normal (%) [11]: 68%
- Population Pyknosed Nuclei (%) [11]: 4%
- Population Tubulin-Different-Phenotype (%) [11]: 68%
- Total Cell Count [11]: 260
- Population Apoptotic (%) [12]: 0%
- Population Fragmented Nuclei (%) [12]: 34%
- Population Healthy Nuclei (%) [12]: 64%
- Population Hoechst High Intensity Objects (%) [12]: 23%
- Population Membrane Permeable-Phenotype (%) [12]: 13%
- Population Mitochondria Different-Phenotype (%) [12]: 5%
- Population Mitotic Cells (%) [12]: 100%
- Population Normal (%) [12]: 76%
- Population Pyknosed Nuclei (%) [12]: 1%
- Population Tubulin-Different-Phenotype (%) [12]: 86%
- Total Cell Count [12]: 176
